The values that follow come from ChEMBL document CHEMBL1649395, “Synthesis and antibacterial activity of novel ketolides with 11,12-sulfur contained aryl alkyl side chains” (2011).

Assay type in all cases: functional
For test [1], the system named is Streptococcus pneumoniae. Kind of test: Antibacterial activity against erythromycin-resistant Streptococcus pneumoniae 07P390 by broth microdilution method. An outline of the steps: (§1)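 Clinical isolates were supplied by China's Ministry of Health National Antimicrobial Resistance Investigation Net (MOHNARIN). Activity was reported as minimum inhibitory concentration (MIC), determined by broth microdilution following NCCLS recommendations.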
On the technique in general: Broth dilution looks for growth in wells or tubes with falling amounts of substance.

The test system of test [2] is Haemophilus influenzae. Description: Antibacterial activity against erythromycin-susceptible Haemophilus influenzae 07O339 by broth microdilution method. In a few lines:
(§2)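 Strains were ATCC reference strains or clinical isolates from China's national antimicrobial resistance surveillance network (MOHNARIN). In vitro activity was measured by broth microdilution following NCCLS recommendations. Results are reported as minimum inhibitory concentration (MIC) in mg/L.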

Test [3] has as its system Streptococcus pyogenes. Description: Antibacterial activity against erythromycin-resistant Streptococcus pyogenes 03-233 by broth microdilution method. In a few lines: as §1
For test [4], the system named is Staphylococcus epidermidis. Description: Antibacterial activity against methicillin-resistant Staphylococcus epidermidis 07R066 by broth microdilution method. An outline of the steps: as §1
The test system of test [5] is Staphylococcus epidermidis. Description: Antibacterial activity against methicillin-susceptible Staphylococcus epidermidis 07C134 by broth microdilution method. In a few lines:
as §1

The test system of test [6] is Streptococcus pyogenes. Kind of test: Antibacterial activity against erythromycin-susceptible Streptococcus pyogenes 07U086 by broth microdilution method. An outline of the steps: as §2
Test [7] relates to Streptococcus pyogenes. Description: Antibacterial activity against erythromycin-resistant Streptococcus pyogenes 01-533 by broth microdilution method. An outline of the steps: as §1
Test [8] has as its system Staphylococcus aureus. Description: Antibacterial activity against methicillin-susceptible Staphylococcus aureus ANS46 by broth microdilution method. In a few lines: as §2
For test [9], the system named is Staphylococcus epidermidis. Description: Antibacterial activity against methicillin-susceptible Staphylococcus epidermidis 07T202 by broth microdilution method. In a few lines:
as §2

Test [10] concerns Haemophilus influenzae. Description: Antibacterial activity against erythromycin-susceptible Haemophilus influenzae 07O114 by broth microdilution method. An outline of the steps:
as §2

Test [11] has as its system Haemophilus influenzae. Kind of test: Antibacterial activity against erythromycin-susceptible Haemophilus influenzae ATCC 49247 by broth microdilution method. In a few lines: as §2
Test [12] deals with Haemophilus influenzae. Description: Antibacterial activity against erythromycin-susceptible Haemophilus influenzae 07O394 by broth microdilution method. In a few lines: as §2
For test [13], the system named is Staphylococcus epidermidis. Kind of test: Antibacterial activity against methicillin-resistant Staphylococcus epidermidis 07A066 by broth microdilution method. In a few lines:
as §1

Test [14] has as its system Streptococcus pneumoniae. Kind of test: Antibacterial activity against erythromycin-susceptible Streptococcus pneumoniae 07H252 by broth microdilution method. An outline of the steps:
as §2

Test [15] concerns Streptococcus pyogenes. Description: Antibacterial activity against erythromycin-susceptible Streptococcus pyogenes 07U084 by broth microdilution method. An outline of the steps: as §2
In test [16] the test system is Streptococcus pneumoniae. Description: Antibacterial activity against erythromycin-susceptible Streptococcus pneumoniae ATCC 49619 by broth microdilution method. In a few lines:
as §2

The subject of test [17] is Staphylococcus aureus. Kind of test: Antibacterial activity against methicillin-susceptible Staphylococcus aureus ATCC 29213 by broth microdilution method. An outline of the steps:
as §2

The subject of test [18] is Streptococcus pneumoniae. Kind of test: Antibacterial activity against erythromycin-resistant Streptococcus pneumoniae 07D201 by broth microdilution method. An outline of the steps: as §1

Converted amounts (≈) assume the structure as drawn.

Turning to `CC[C@H]1OC(=O)[C@H](C)C(=O)[C@H](C)[C@@H](O[C@@H]2O[C@H](C)C[C@H](N(C)C)[C@H]2O)[C@@](C)(OC)C[C@@H](C)C(=O)[C@H](C)[C@H]2N(CCCSc3nnnn3C)C(=O)O[C@]12C`, the MIC is 0.5 µg/mL (≈ 0.65 µM) in the test with Streptococcus pneumoniae [1]; 8 µg/mL (≈ 10.4 µM) against Haemophilus influenzae [2]; more than 32 µg/mL against Streptococcus pyogenes [3]; more than 32 µg/mL in test [4]; 0.25 µg/mL (≈ 0.325 µM) in test [5]; 0.062 µg/mL (≈ 0.0806 µM) in the test with Streptococcus pyogenes [6]. Also, the MIC against Streptococcus pyogenes [7] is 1 µg/mL (≈ 1.3 µM); against Staphylococcus aureus [8] it was more than 32 µg/mL; in test [9], more than 32 µg/mL; in the test on Haemophilus influenzae [10], 8 µg/mL (≈ 10.4 µM); against Haemophilus influenzae [11], 8 µg/mL (≈ 10.4 µM); with Haemophilus influenzae [12] it was 8 µg/mL (≈ 10.4 µM). In addition, the MIC was 1 µg/mL (≈ 1.3 µM) in test [13]; 8 µg/mL (≈ 10.4 µM) against Streptococcus pneumoniae [14]; 0.062 µg/mL (≈ 0.0806 µM) with Streptococcus pyogenes [15]; 0.031 µg/mL (≈ 0.0403 µM) with Streptococcus pneumoniae [16]; 0.25 µg/mL (≈ 0.325 µM) with Staphylococcus aureus [17]; more than 32 µg/mL with Streptococcus pneumoniae [18].

With `CC[C@H]1OC(=O)[C@H](C)C(=O)[C@H](C)[C@@H](O[C@@H]2O[C@H](C)C[C@H](N(C)C)[C@H]2O)[C@@](C)(OC)C[C@@H](C)C(=O)[C@H](C)[C@H]2N(CCCSc3nnc(C)s3)C(=O)O[C@]12C`, the MIC with Streptococcus pneumoniae [1] is 0.125 µg/mL (≈ 0.159 µM); with Haemophilus influenzae [2] it was 2 µg/mL (≈ 2.55 µM); in the test with Streptococcus pyogenes [3], more than 32 µg/mL; in test [4], 2 µg/mL (≈ 2.55 µM); in [5] it was 0.125 µg/mL (≈ 0.159 µM); in the test with Streptococcus pyogenes [6], 0.031 µg/mL (≈ 0.0395 µM). The MIC with Streptococcus pyogenes [7] is 1 µg/mL (≈ 1.27 µM); in the test on Staphylococcus aureus [8] it was more than 32 µg/mL; in test [9], more than 32 µg/mL; in the test with Haemophilus influenzae [10], 2 µg/mL (≈ 2.55 µM); in the test with Haemophilus influenzae [11] it was 2 µg/mL (≈ 2.55 µM); in the test with Haemophilus influenzae [12], 2 µg/mL (≈ 2.55 µM). The MIC in test [13] was 0.125 µg/mL (≈ 0.159 µM); in the test with Streptococcus pneumoniae [14] it was not above 0.016 µg/mL; in the test with Streptococcus pyogenes [15], not above 0.016 µg/mL; in the test with Streptococcus pneumoniae [16], not above 0.016 µg/mL; in the test on Staphylococcus aureus [17], 0.25 µg/mL (≈ 0.318 µM); against Streptococcus pneumoniae [18], 16 µg/mL (≈ 20.4 µM).
